Source: PubChem BioAssay (several laboratories)
GLD-1 TGE inh – GLD-1-TGE RNA interaction inhibition (C. elegans). inhibition, % at 5.96 µM. purified GLD-1 + fluorescein TGE RNA, fluorescence polarization. Q17339. 0.44% of 320,000 active;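 active means percent inhibition above a per-plate cutoff, the plate mean of test compounds plus 3 SD, cut at about 30% in these data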;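 further: 0% = DMSO wells with GLD-1 and probe and 100% = wells lacking GLD-1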
EBV gp42 block – EBV gp42 inhibition; Q1HVG2; Fluorescence polarization binding assay, mP read-out; inhibition, % (tested at 21.74 µM); 0.42% of 220,000 active; AID 1085; in the data active means inhibition above about 50%
Target sequence (Q1HVG2 whole entry, looked up): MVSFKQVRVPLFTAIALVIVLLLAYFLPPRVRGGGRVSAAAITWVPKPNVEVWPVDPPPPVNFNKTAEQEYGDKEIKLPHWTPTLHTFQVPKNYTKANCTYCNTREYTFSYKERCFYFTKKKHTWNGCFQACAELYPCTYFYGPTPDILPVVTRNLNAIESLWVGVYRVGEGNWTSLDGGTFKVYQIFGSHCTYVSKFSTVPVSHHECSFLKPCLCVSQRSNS
BCLXL inh – inhibitors of human Bcl-xL; Q07817; GST-Bcl-xL / FITC-Bim BH3 peptide fluorescence polarization; inhibition, % at 10.9 µM; 0.7% of 320,000 active; AID 2129;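 active means inhibition above the mean of all tested compounds plus 3 SD, cutoff set per campaign, cut at about 30% in these data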;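 further: 0% = DMSO wells and 100% = unlabeled Bim-BH3 peptide competitor; inhibitors lower millipolarization by displacing the labeled peptide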
Target sequence (Q07817 whole entry, looked up): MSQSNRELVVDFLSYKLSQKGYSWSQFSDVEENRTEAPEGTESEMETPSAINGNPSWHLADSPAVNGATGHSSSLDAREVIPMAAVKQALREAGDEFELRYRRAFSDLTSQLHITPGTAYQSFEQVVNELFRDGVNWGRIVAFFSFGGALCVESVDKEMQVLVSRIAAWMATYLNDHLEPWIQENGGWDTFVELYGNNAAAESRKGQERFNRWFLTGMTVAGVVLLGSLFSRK
MEX-5 binding – C. elegans MEX-5 TCR-2 RNA binding activity; MEX-5/FITC-TCR2 RNA binding, fluorescence polarization; hits give low values; activity score (negative = inhibition of binding), % at 10 µM; 0.38% of 300,000 active; AID 1832;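 active means inhibition past about -25% in most replicates, and total fluorescence under double the plate's negative control median, limit read from the data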;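 further: 0% = DMSO and -100% = 5 µM competing unlabeled TCR2 RNA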
VIM-2 inhibitor – blocks Pseudomonas aeruginosa VIM-2 metallo-beta-lactamase; inhibition, % at 5.6 µM; purified VIM-2, nitrocefin hydrolysis, epi-absorbance fluorescence; 0.89% of 290,000 active;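 active means inhibition above the mean of all tested compounds plus 3 SD, cutoff set per screening run, cut at about 7.5% in these data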;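 further: red hydrolysis product quenches plate fluorescence so inhibitors raise well fluorescence; 0% = enzyme with DMSO and 100% = DMSO without enzyme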
IMP-1 inh – blocks Pseudomonas aeruginosa IMP-1 metallo-beta-lactamase | purified IMP-1, nitrocefin hydrolysis, epi-absorbance fluorescence | inhibition, % at 5.6 µM | 0.45% of 290,000 active;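 active means inhibition above the mean plus 3 SD of all compounds in the same screening run, cut at about 4.5% in these data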;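 further: 0% = IMP-1 with DMSO and 100% = DMSO wells lacking enzyme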
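System: purified IMP-1; amount: IMP-1 0.2 nM before substrate addition; compound: single dose, 5.6 µM; times: 25 °C, 15 min preincubation, 25 min reaction; signal: Epi-absorbance via hydrolysed-nitrocefin quenching of white-plate fluorescence, 480/530 nm, EDTA stop; benchmarks: DMSO with and without IMP-1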
* hit, by the source's call; . = not tested or not shown; + = active, no number; ! = not active in a repeat. This is a sample that favours compounds with a hit; in the whole collection about 2.2% have one here.

SMILES	GLD-1 TGE inh	EBV gp42 block	BCLXL inh	MEX-5 binding	VIM-2 inhibitor	IMP-1 inh
O=C(c1ccccc1)c1ccc(N2CCN(C(=O)c3cccc(F)c3F)CC2)c(F)c1	-6.9	.	4.8	1.0	-1.9	-1.0
Cc1c2ccccc2nc2c(F)c(NCCO)c(F)c(F)c12	83.0*	186.7*	157.3*	-30.7*	3.5	3.1
N#C/C(=N/Nc1ccc(OC(F)(F)F)cc1)C(N)=S	11.3	-11.9	10.7	-1.7	-4.0	0.2
O=C(NC1CCCC1)C(c1cccnc1)N(C(=O)c1csnn1)c1ccccc1Cl (stereo not drawn)	-1.2	.	2.0	-1.8	-4.0	-3.7
Cc1cc(/C=C2/SC(=S)N(c3cccc(C(F)(F)F)c3)C2=O)c(C)n1-c1cccnc1	-11.0	.	-18.7	-10.3	0.3	1.3
O=C(OCCN1CCOCC1)c1cccnc1	-3.0	-21.9	-0.6	1.3	-1.0	8.4*!
CC1(OC(=O)c2cccs2)C(=O)C=C2C=C(C3CC3)OC=C2C1=O (stereo not drawn)	35.0*	.	26.7	-20.4	.	.
O=C(N=c1ccn(-c2nc3ccccc3nc2NS(=O)(=O)c2ccc(Cl)cc2)cc1)c1cccs1	14.9	-51.1	48.4*	-9.0	1.2	0.8
COC(=O)[C@]1(Cc2ccccc2)N[C@H](CN(C)C(=O)Nc2ccc(C)cc2)[C@@H]2C(=O)N(C)C(=O)[C@@H]21	2.6	.	.	.	.	.
C=CCN1C=C2C(=O)C(C)(OC(=O)c3cccs3)C(=O)C=C2C=C1CCCC(=O)OC (stereo not drawn)	15.6	2.0	15.0	-3.1	.	.
COCc1n[nH]c(=S)n1-c1cccc2ccccc12	0.3	-20.6	-10.5	.	8.0*	-3.4
Cc1ccc(C)c(NC(=O)Cn2ccn(-c3ccc4c(c3)OCO4)c(=O)c2=O)c1	6.5	.	0.2	2.0	.	.
S=c1[nH]nc(Cc2ccccc2)n1Cc1ccco1	3.1	-5.1	-9.5	1.8	0.7	-0.6
CCC(C)(C(=O)NC1CCCCC1)N(C(=O)c1ccccn1)c1ccccc1 (stereo not drawn)	5.2	-17.6	4.7	2.1	-1.2	-6.3
CC(=O)Oc1ccccc1C(=O)O	-2.0	.	3.4	1.2	.	.
COc1cccc(C=Nc2ccc(N3CCOCC3)cc2)c1O	2.4	.	-2.0	-1.7	-1.3	-18.9
CCCCCCC(=O)NN1CCN(C)CC1	6.8	-12.5	3.3	0.0	-3.7	8.0*
Clc1nc(-c2cccnc2)nc2scc(-c3ccccc3)c12	2.2	-32.4	7.6	1.6	-1.9	0.1
COC(=O)C1=NN(C(=O)c2ccc(C)cc2)C(O)(c2ccc(Cl)cc2)C1 (stereo not drawn)	-6.7	-14.5	1.1	-39.5*	-0.2	0.8
CC1(OC(=O)c2ccco2)C(=O)C=C2C=C(C3CC3)OC=C2C1=O (stereo not drawn)	63.1*	.	75.0*	-34.4*	.	.
O=C(NCc1ccco1)c1c2c(nc3ccccc13)CCC2	10.0	61.9*	21.8	-0.7	-4.2	-2.1
COc1ccc(/C=N/n2cncn2)cc1Cn1cc([N+](=O)[O-])cn1	1.9	-4.0	1.6	.	-0.4	-2.0
CCCn1c(SCCc2ccccc2)nc2c1c(=O)[nH]c(=O)n2C	3.8	115.0*	2.8	-1.1	-0.3	-1.2
COCCC(=O)N1CCC(n2nccc2NC(=O)c2ccccc2C)CC1	4.2	.	6.5	0.1	-2.3	-1.3
CCC1CCCCN1CCCNC(=O)c1cc2c(=O)[nH]c3ccccc3c2n1C (stereo not drawn)	3.7	-4.0	5.5	-1.9	8.9*	-1.9
SMILES	GLD-1 TGE inh	EBV gp42 block	BCLXL inh	MEX-5 binding	VIM-2 inhibitor	IMP-1 inh
COc1ccc(CN(Cc2nc3ccccc3c(=O)[nH]2)C(=O)c2ccco2)cc1	-0.6	.	1.2	0.0	-2.3	-3.0
Cn1cc(/C=C2\SC(=S)N(NC(=O)c3ccccc3)C2=O)c2ccccc21	-158.3	89.3*	-41.9	3.5	-1.3	-2.8
CS(=O)(=O)N1N=C(c2ccccc2)CC1c1ccc2c(c1)OCO2 (stereo not drawn)	-5.1	90.9*	4.3	4.4	-1.7	-2.5
Cc1cc(NS(=O)(=O)c2ccc(NC(=O)c3cc4cc(Br)ccc4oc3=O)cc2)no1	-4.8	101.2*	6.8	-0.4	-1.1	-1.6
Cc1nnc2ccc(-c3cccc(NC(=O)c4ccc(Cl)nc4)c3)nn12	-0.7	5.7	1.8	-0.1	5.0	-3.6
CCc1c(C)nc2ncnn2c1NCCc1ccc(OC)cc1	8.8	-20.3	5.7	6.2	8.9*	-3.9
